Source: article PMC11143505 (Acta Pharmaceutica Sinica. B, 2024)

What was measured:
healthy C57BL/6 mice = experiment: Hypoglycemia effect in fasted healthy mice; format: in vivo; details: for number of mice died from hypoglycemia / dose at which mice started to suffer from notable hypoglycemia: n = 6
How it was run: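 Tail-vein glucose was read by glucose meter at 30 min and 1–6 h. Hypoglycaemic effect was the area above the glycaemic curve and below 3.3 mmol/L. Survival was recorded at 10 U/kg. One-way ANOVA with Tukey test.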

Dynamic light scattering = format: physicochemical; details: DLS in PBS, average of three measurements
[1] = Absorption and urine excretion of Cy7-labeled samples; format: in vivo, mice; details: s.c., n = 3; for time at which fluorescence at the injected site was undetectable: live imaging
diabetic mice = experiment: Long-term efficacy in diabetic mice; format: in vivo; details: for kidney Masson staining, amount of collagen fiber / kidney PAS staining: Day 14; for kidney H&E pathological features: Day 14, insulin 1 mg/kg, di-PEGylated insulin 3 mg/kg
How it was run: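 Diabetes was induced in C57BL/6 mice with STZ 50 mg/kg i.p. in 0.1 mol/L citrate pH 4.5 on 5 consecutive days; only mice with fasting glucose >16.7 mmol/L at 2 weeks were used. […] Serum glycated protein, CREA and BUN were measured by kit on Days 7 and 14. Day-14 kidneys were stained with H&E, PAS and Masson (200×). Dunnett-corrected ANOVA.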

insulin receptor = insulin receptor (Mus musculus, UniProt P15208); experiment: Cell-based insulin receptor activation assay; details: C2C12 cells, phospho-AKT (Ser473) HTRF; relative to native insulin = 100%
Chain of insulin receptor (P15208 28-748 limits assumed): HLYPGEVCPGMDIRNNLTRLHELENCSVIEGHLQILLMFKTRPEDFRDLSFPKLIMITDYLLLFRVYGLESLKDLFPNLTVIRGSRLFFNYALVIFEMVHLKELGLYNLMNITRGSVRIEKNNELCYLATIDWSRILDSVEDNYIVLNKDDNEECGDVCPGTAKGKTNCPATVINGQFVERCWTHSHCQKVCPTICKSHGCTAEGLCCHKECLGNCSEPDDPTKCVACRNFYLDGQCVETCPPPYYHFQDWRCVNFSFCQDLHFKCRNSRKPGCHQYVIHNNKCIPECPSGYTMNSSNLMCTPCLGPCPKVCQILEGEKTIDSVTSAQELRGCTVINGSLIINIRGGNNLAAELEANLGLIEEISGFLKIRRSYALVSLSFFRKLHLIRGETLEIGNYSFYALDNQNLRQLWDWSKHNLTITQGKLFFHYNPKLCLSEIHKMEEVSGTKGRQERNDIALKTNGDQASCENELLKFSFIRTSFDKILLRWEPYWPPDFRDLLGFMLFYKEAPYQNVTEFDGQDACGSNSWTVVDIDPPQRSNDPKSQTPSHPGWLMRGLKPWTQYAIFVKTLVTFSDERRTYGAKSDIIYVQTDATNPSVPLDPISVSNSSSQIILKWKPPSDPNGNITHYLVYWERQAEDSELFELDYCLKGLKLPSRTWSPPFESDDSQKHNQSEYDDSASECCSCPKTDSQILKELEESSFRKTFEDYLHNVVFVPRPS
Chain of insulin receptor (P15208 753-1372 partner limits assumed): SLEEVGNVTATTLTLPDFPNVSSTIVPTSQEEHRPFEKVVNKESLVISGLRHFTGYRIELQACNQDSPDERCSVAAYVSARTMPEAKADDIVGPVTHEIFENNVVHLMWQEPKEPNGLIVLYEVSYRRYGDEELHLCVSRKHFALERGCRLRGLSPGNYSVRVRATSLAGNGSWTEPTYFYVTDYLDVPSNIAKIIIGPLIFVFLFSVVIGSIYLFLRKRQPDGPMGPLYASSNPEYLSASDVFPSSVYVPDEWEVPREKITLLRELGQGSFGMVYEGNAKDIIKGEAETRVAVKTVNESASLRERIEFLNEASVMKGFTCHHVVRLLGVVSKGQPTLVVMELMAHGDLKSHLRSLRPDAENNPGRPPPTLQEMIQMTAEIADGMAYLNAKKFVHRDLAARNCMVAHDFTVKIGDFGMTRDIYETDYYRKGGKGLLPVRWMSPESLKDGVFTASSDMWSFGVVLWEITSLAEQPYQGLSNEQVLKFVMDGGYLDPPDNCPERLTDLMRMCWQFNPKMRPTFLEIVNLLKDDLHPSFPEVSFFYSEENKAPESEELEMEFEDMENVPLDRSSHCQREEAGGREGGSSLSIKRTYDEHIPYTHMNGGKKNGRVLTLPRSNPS

Pharmacokinetics = format: in vivo, mice; details: n = 5; for delay of time to peak concentration: compared with insulin
[2] = tested on: STZ-induced diabetic mice; experiment: Glycemic control in STZ-induced type 1 diabetic mice with IPGTT; format: in vivo; details: s.c.; for number of mice experiencing hypoglycemia within 4 h post-injection / time for blood glucose to drop to the normoglycemic range: n = 6; for time for blood glucose to drop to the normoglycemic range: fasted STZ diabetic mice; for response to the first glucose challenge (IPGTT): glucose 2 g/kg i.p. at 4.5 h
healthy C57 mice = experiment: Biosafety in healthy mice; format: in vivo; details: 2 weeks daily; for blood cell counts: n = 5 or 6
How it was run: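 Body weight was recorded every 2 days. After two weeks, blood was collected and blood cell counts were run on an automated veterinary haematology analyser.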

In vitro stability = format: physicochemical; details: 1 mg/mL in PBS pH 7.4, 37 °C, 100 rpm, 80 h
[3] = diabetic mice, Iso-insulin ELISA

In the case of “insulin: Recombinant human insulin (26 U/mg) from Tonghua Dongbao Pharmaceutical [reference compound]”, the “number of mice died from hypoglycemia” value (healthy C57BL/6 mice; s.c., 10 U/kg, healthy mice) is reported as 4, the “dose at which mice started to suffer from notable hypoglycemia” value (healthy C57BL/6 mice; s.c., fasted healthy mice) is reported as 2 U/kg and the hydrodynamic size (Dynamic light scattering) is reported as 4.1 ± 0.2 nm. The “fluorescence retention rate at the injected site” value ([1]; 4 h post-injection) was 50%, the “time of maximum urine fluorescence signal” value ([1]; Cy7 0.1 mg/kg, IVIS imaging of urine) was 2 h and the “time at which urine fluorescence was close to the background value” ([1]; Cy7 0.1 mg/kg) was 4 h. For the same substance, the “kidney Masson staining, amount of collagen fiber” value (diabetic mice) was “decreased”, the “kidney PAS staining” value (diabetic mice) was “thicker glomerular basement membrane and incomplete brush border” and the “kidney H&E pathological features” value (diabetic mice) was “somewhat attenuated”. For the same substance, the Emax (insulin receptor) was 100%, the “time at which serum concentration was essentially undetectable” value (Pharmacokinetics; healthy mice, insulin ELISA) was 4 h and the “number of mice experiencing hypoglycemia within 4 h post-injection” value ([2]; 5 U/kg, STZ diabetic mice) was 5. For the same substance, the “time for blood glucose to drop to the normoglycemic range” value ([2]; 5 U/kg) was no more than 30 min, the “response to the first glucose challenge (IPGTT)” value ([2]; 5 U/kg) was “didn't show any efficacy in lowering blood glucose” and the “inflammatory cell infiltration in the skin at the injection site” value (healthy C57 mice; H&E) was “No significant inflammatory cell infiltration”. For the same substance, the blood cell counts (healthy C57 mice) was “no noticeable change”.

With “mono-PEGylated insulin: insulin conjugated with one PEG chain (MW 5000) at Lys B29” the “increase in maximum tolerated dose” value (healthy C57BL/6 mice; healthy mice, from area under the hypoglycemia line, 10 U/kg vs 1 U/kg insulin) was “didn't show a significant improvement”, the “number of mice died from hypoglycemia” value (healthy C57BL/6 mice; s.c., 10 U/kg, healthy mice) was 5 and the “dose at which mice started to suffer from notable hypoglycemia” value (healthy C57BL/6 mice; s.c., fasted healthy mice) was 2 U/kg. For the same substance, the “time at which fluorescence at the injected site was undetectable” value [1] was 4 h, the Emax (insulin receptor) was 95.7% and the “delay of time to peak concentration” value (Pharmacokinetics; [3]) was “approximately 1 h”. For the same substance, the “number of mice experiencing hypoglycemia within 4 h post-injection” value ([2]; 5 U/kg, STZ diabetic mice) was 4, the “time for blood glucose to drop to the normoglycemic range” value ([2]; 5 U/kg) was no more than 30 min and the “response to the following two additional IPGTTs” value ([2]; 5 U/kg, glucose 2 g/kg i.p. at 7.5 and 10.5 h) was “didn't exhibit glucose-lowering effects”. The “response to the first glucose challenge (IPGTT)” value ([2]; 5 U/kg) was “moderate efficacy but failed to lower blood glucose to normoglycemic levels”.

In the case of “di-PEGylated insulin: insulin conjugated with two PEG chains (MW 5000) at Lys B29 and Gly A1”, the “hypoglycemia in healthy mice” value (healthy C57BL/6 mice; s.c., 10 U/kg, fasted healthy mice, n = 6, threshold 3.3 mmol/L) is reported as “didn't suffer from hypoglycemia”, the hydrodynamic size (Dynamic light scattering) is reported as 8.3 ± 1.1 nm and the “time at which urine fluorescence signals could still be detected” value ([1]; Cy7 0.1 mg/kg) is reported as 12 h. The “time at which fluorescence at the injected site was undetectable” value [1] was 4 h, the “glycated serum protein (GSP) level” value (diabetic mice; 2-week treatment, 3 mg/kg daily, n = 6) was “markedly reduced” and the “kidney Masson staining, amount of collagen fiber” value (diabetic mice) was “decreased”. For the same substance, the “kidney PAS staining” value (diabetic mice) was “preserved glomerular basement membrane”, the “kidney H&E pathological features” value (diabetic mice) was “somewhat attenuated” and the Emax (insulin receptor) was 63.5%. For the same substance, the “time at which serum concentration was still detected” value (Pharmacokinetics; [3]) was 12 h, the “delay of time to peak concentration” value (Pharmacokinetics; [3]) was “approximately 1 h” and the “number of mice experiencing hypoglycemia within 4 h post-injection” value ([2]; 5 U/kg, STZ diabetic mice) was “no mice”. The “duration of blood glucose management after a single dose” value ([2]; 15 U/kg, STZ diabetic mice, three IPGTT 2 g/kg) was “over 13 h”, the blood cell counts (healthy C57 mice) was “no noticeable change” and the “change in transmittance after the assay” value (In vitro stability) was “less than 2%”.
